ChEMBL document CHEMBL1152214, “Synthesis and immunostimulatory properties of the phosphorothioate analogues of cdiGMP” (Bioorg Med Chem Lett, 2008)
Active and inactive are the calls of the source. The rule behind the calls is not given here.

Legend:
Format in all cases: functional, organism-based
[1] = organism: Mus musculus; assay: Induction of MIP-1beta secretion in C57BL/6 mouse
Outline: (§1)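 Mice dosed by intranasal instillation and killed after 24 h; bronchoalveolar lavage collected five times with PBS plus 3 mM EDTA; lavage fluid measured for a panel of 21 chemokines and cytokines.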

[2] = organism: Mus musculus; assay: Induction of IL-3 secretion in C57BL/6 mouse; outline: as §1
[3] = organism: Mus musculus; assay: Induction of IL-5 secretion in C57BL/6 mouse; outline: as §1
[4] = organism: Mus musculus; assay: Induction of IL-4 secretion in C57BL/6 mouse; outline: as §1
[5] = organism: Mus musculus; assay: Immunostimulatory activity in C57BL/6 mouse assessed as recruitment of inflammatory cells into bronchoalveolar spaces; conditions: Lung
Outline: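 Compound given to mice by intranasal instillation; animals killed 24 h later and lungs lavaged five times with PBS containing 3 mM EDTA; total and differential inflammatory cell counts determined in the bronchoalveolar lavage.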

[6] = organism: Mus musculus; assay: Induction of IL-10 secretion in C57BL/6 mouse; outline: as §1
[7] = organism: Mus musculus; assay: Induction of TNFalpha secretion in C57BL/6 mouse; outline: as §1
[8] = organism: Mus musculus; assay: Induction of IL-12(p40) secretion in C57BL/6 mouse; outline: as §1
[9] = organism: Mus musculus; assay: Induction of KC secretion in C57BL/6 mouse; outline: as §1
[10] = organism: Mus musculus; assay: Induction of IL1-beta secretion in C57BL/6 mouse; outline: as §1
[11] = organism: Mus musculus; assay: Induction of VEGF secretion in C57BL/6 mouse; outline: as §1
[12] = organism: Mus musculus; assay: Induction of IL-9 secretion in C57BL/6 mouse; outline: as §1
[13] = organism: Mus musculus; assay: Induction of GM-CSF secretion in C57BL/6 mouse; outline: as §1
[14] = organism: Mus musculus; assay: Induction of RNATES secretion in C57BL/6 mouse; outline: as §1
[15] = organism: Mus musculus; assay: Induction of IFN-gamma secretion in C57BL/6 mouse; outline: as §1
[16] = organism: Mus musculus; assay: Induction of IL-17 secretion in C57BL/6 mouse; outline: as §1
[17] = organism: Mus musculus; assay: Induction of IL-1alpha secretion in C57BL/6 mouse; outline: as §1
[18] = organism: Mus musculus; assay: Induction of IL-6 secretion in C57BL/6 mouse; outline: as §1
[19] = organism: Mus musculus; assay: Induction of MCP-1 secretion in C57BL/6 mouse; outline: as §1
[20] = organism: Mus musculus; assay: Induction of IL-13 secretion in C57BL/6 mouse; outline: as §1
[21] = organism: Mus musculus; assay: Induction of IL-2 secretion in C57BL/6 mouse; outline: as §1

## Nc1nc2ncn([C@@H]3O[C@@H]4COP(=O)(O)O[C@@H]5[C@H](O)[C@@H](n6cnc7nc(N)[nH]c(=O)c76)O[C@H]5COP(=O)(O)O[C@H]4[C@H]3O)c2c(=O)[nH]1
[1]
  Activity: Dose-dependent effect
[2]
  Activity: inactive
[3]
  Activity: inactive
[4]
  Activity: inactive
[5]
  Activity: Dose-dependent effect
[6]
  Activity: inactive
[7]
  Activity: Dose-dependent effect
[8]
  Activity: Dose-dependent effect
[9]
  Activity: Dose-dependent effect
[10]
  Activity: Dose-dependent effect
[11]
  Activity: inactive
[12]
  Activity: inactive
[13]
  Activity: inactive
[14]
  Activity: Dose-dependent effect
[15]
  Activity: inactive
[16]
  Activity: inactive
[17]
  Activity: inactive
[18]
  Activity: Dose-dependent effect
[19]
  Activity: Dose-dependent effect
[20]
  Activity: inactive
[21]
  Activity: inactive
